Experimental findings from ChEMBL document CHEMBL3233000, “Cytotoxic ent-kaurane diterpenoids from Isodon wikstroemioides” (J Nat Prod, 2014) are described below.

What all share (type): functional, cell-based
For assay [1], the system named is A549. The experiment in a line: Cytotoxicity against human A549 cells assessed as growth inhibition after 48 hrs by MTS assay. Conditions: A549, 48 h. A digest of the protocol:
(§1)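 Cell lines from ATCC, grown in RPMI-1640 or DMEM with 10% FBS at 37 °C, 5% CO2. Cells seeded, incubated 12 h at 37 °C, then screened at 40 μM for 48 h with MTS read-out. Where growth inhibition reached 50%, retested at 0.064, 0.32, 1.6, 8 and 40 μM in triplicate. Cisplatin and paclitaxel were positive controls. IC50 by Reed and Muench method.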
Background: Tetrazolium dyes change colour on reduction, which living cells bring about.

Assay [2] concerns MCF7. The experiment in a line: Cytotoxicity against human MCF7 cells assessed as growth inhibition after 48 hrs by MTS assay. Conditions: MCF7, 48 h. A digest of the protocol: as §1
The subject of assay [3] is SW480. The experiment in a line: Cytotoxicity against human SW480 cells assessed as growth inhibition after 48 hrs by MTS assay. Conditions: SW480, 48 h. The method, boiled down:
as §1

For assay [4], the system named is RAW264.7. The experiment in a line: Inhibition of nitric oxide production in LPS-stimulated mouse RAW264.7 cells after 18 hrs by griess reagent based plate reader analysis. Conditions: RAW264.7, 18 h. The method, boiled down:
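RAW264.7 macrophages seeded at 2 × 10^5 cells/well. Treated with serial dilutions (top concentration 25 μM), then stimulated with LPS 1 μg/mL for 18 h. Supernatant NO measured with Griess reagents, absorbance 550 nm. MG-132 was the positive control. Viability was checked in parallel by MTT (595 nm) to exclude cytotoxic interference.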
On the technique in general: Nitrite, measured by Griess reagent, commonly stands in for NO production.

Assay [5] deals with SMMC-7721. The experiment in a line: Cytotoxicity against human SMMC7721 cells assessed as growth inhibition after 48 hrs by MTS assay. Conditions: SMMC-7721, 48 h. A digest of the protocol: as §1
Assay [6] concerns HL-60. The experiment in a line: Cytotoxicity against human HL60 cells assessed as growth inhibition after 48 hrs by MTS assay. Conditions: HL-60, 48 h. The method, boiled down: as §1

The structures appear in SMILES notation.

By IC50 is commonly meant the concentration needed to halve the response being measured. Regarding `C=C1C(=O)[C@@]23CC(=O)[C@@H]4C(C)(C)CCC[C@@]4(C)[C@@H]2[C@@H](O)C[C@@H]1[C@H]3O`, the IC50 in assay [1] amounted to 1 µM; in assay [2], 1.6 µM; in assay [3], 1 µM; in assay [4], 1.1 µM; in assay [5], 0.8 µM; in assay [6], 3.1 µM.
Regarding `C=C1C(=O)[C@]23[C@H](O)[C@H]1[C@@H](O)[C@H](O)[C@H]2[C@]1(C)CCCC(C)(C)[C@H]1C[C@H]3OC(C)=O`, the half-maximal inhibitory concentration (IC50) was greater than 10 µM in assay [1]; greater than 10 µM in assay [2]; 4.7 µM in assay [3]; 7.2 µM in assay [4]; 5.8 µM in assay [5]; 8.8 µM in assay [6].
As to `C=C1C(=O)[C@@]23CC[C@@H]4[C@@](C)(CO)CCC[C@@]4(C=O)[C@@H]2CC[C@@H]1[C@H]3O`, the IC50 was greater than 10 µM in assay [1]; greater than 10 µM in assay [2]; greater than 10 µM in assay [3]; 9.9 µM in assay [4]; greater than 10 µM in assay [5]; greater than 10 µM in assay [6].
`C=C1C(=O)[C@]23[C@H](O)[C@H]1[C@@H](O)C[C@H]2[C@]1(C)CCC[C@](C)(CO)[C@H]1C[C@H]3OC(C)=O`: the half-maximal inhibitory concentration (IC50) is greater than 10 µM in assay [1]; greater than 10 µM in assay [2]; 6.9 µM in assay [3]; 16.8 µM in assay [4]; greater than 10 µM in assay [5]; greater than 10 µM in assay [6].
Take `C=C1[C@H]2C[C@@]3(CC[C@@H]4[C@@](C)(CO)CCC[C@@]4(C)[C@@H]3C[C@@H]2O)[C@@H]1O`: the IC50 is greater than 10 µM in assay [1]; greater than 10 µM in assay [2]; greater than 10 µM in assay [3]; 23.9 µM in assay [4]; greater than 10 µM in assay [5]; greater than 10 µM in assay [6].
As for `C=C1C(=O)[C@@]23[C@H](O)C[C@@H]4C(C)(C)CCC[C@@]4(C)[C@@H]2[C@@H](O)C[C@@H]1[C@H]3O` [PHYLLOSTACHYSIN F], the concentration for half-maximal inhibition (IC50) in assay [1] came to 2.3 µM; in assay [2] it was 1.5 µM; in assay [3], 1.1 µM; in assay [4], 1 µM; in assay [5], 2.1 µM; in assay [6], 3.3 µM.
For `C=C1C(=O)[C@@]23CC[C@@H]4[C@@](C)(CO)[C@H](O)CC[C@@]4(C)[C@@H]2C[C@H](O)[C@@H]1C3`, the IC50 is 3.7 µM in assay [1]; 4.8 µM in assay [2]; 2.7 µM in assay [3]; 4.7 µM in assay [4]; 4.1 µM in assay [5]; 4.1 µM in assay [6].
For `C=C1C(=O)[C@@]23[C@H](O)C[C@@H]4[C@@](C)(CO)CCC[C@@]4(C)[C@@H]2CC[C@@H]1[C@H]3O` [EXCISANIN C], the concentration for half-maximal inhibition (IC50) in assay [1] worked out at 2.1 µM; in assay [2], 1.6 µM; in assay [3], 1.3 µM; in assay [4] it was 1 µM; in assay [5] it was 2.7 µM; in assay [6], 3 µM.
Consider `C=C1C(=O)[C@]23[C@H](O)[C@H]1[C@@H](O)C[C@H]2[C@]1(C)CCC[C@](C)(COC(C)=O)[C@H]1C[C@H]3OC(C)=O`, for which the IC50 in assay [1] stood at 2.7 µM; in assay [2] it was 1.6 µM; in assay [3] it was 0.9 µM; in assay [4], 5 µM; in assay [5], 3.5 µM; in assay [6], 2.9 µM.
In the case of `C=C1C(=O)[C@]23C[C@H]1[C@@H](O)C[C@H]2[C@]1(C)CCC[C@](C)(CO)[C@H]1C[C@H]3O`, the IC50 in assay [1] was 4.4 µM; in assay [2], 4.9 µM; in assay [3], 1.4 µM; in assay [4], 3.5 µM; in assay [5], 4 µM; in assay [6], 3.6 µM.
